The source made the active and inactive calls.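 Rule for the calls, unless noted: active = NADPH fluorescence slope more negative than the mean of all samples by about 3 SD, 99.7% confidence; inactive = the rest.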 Where a SMILES comes first, the peptide text is derived from it. The star is where a group is joined. Boc = CC(C)(C)OC(=O)*

A short description of experiment [1]: inhibitors of TNFa-induced NFkB p65 translocation, primary screen, imaging, HUVEC, MLSMR starter and 10KST1 sets (AID 438;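 active = inhibition above 20% together with a positive visual image hit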;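 note: compound added about 3h40 before a 20 min TNFalpha stimulation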;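 for inhibition: signal is the nuclear over cytoplasmic p65 intensity ratio per well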). The conditions noted are these: HUVEC TNFa-induced p65 nuclear translocation; cell count: measured here: nuclei count (cytotoxicity indicator), at 2.08 µM; inhibition: at 2 µM, stronger effect = higher value, 0% TNFa-plus-vehicle, 100% no-TNFa wells.

Experiment [2] in a line: reduction of polyQ htt aggregates in cells – imaging, exon1htt(103Q)mCFP cells, high-content imaging, primary screen (AID 483;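 active = visual image review flags a hit and inhibition of aggregation exceeds 20%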;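 note: compound exposure lasted 3 days before fixation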;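 for nuclei count: percent of the per-plate median nuclei count of sample wells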). The conditions noted are these: exon1htt(103Q)mCFP cell line, aggregate imaging, at 2 µM; inhibition of aggregation: stronger effect = higher value; nuclei count: measured here: cell count, toxicity.
The nature of experiment [3]: endothelial E-selectin expression blockers – imaging, HUVEC, immunofluorescence, MLSMR starter and 10KST1 sets, primary screen (AID 487;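 active = visually confirmed hit in the image check and inhibition above 20%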;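 for inhibition: signal is fraction of cell area covered by stained E-selectin grains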;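 for nuclei count: 100% = median nuclei count of all wells on the same plate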). The conditions noted are these: HUVEC TNFalpha-induced E-selectin immunofluorescence imaging, at 2 µM; inhibition: stronger effect = higher value; nuclei count: measured here: cell number, toxicity.
Experiment [4] addresses Voltage-gated potassium channel subunit beta-2 (Rattus norvegicus) (UniProt P62483). Briefly: inhibitors of rat Kvbeta2 reductase activity – biochemical, NADPH fluorescence, primary screen (AID 622;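 active = fluorescence slope higher than the sample average by over 3 SD, cut at about -0.22 in these data, passing the limit was not always enough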;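 note: slope of raw intensity against log time taken from 70 to 1610 s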). The conditions noted are these: recombinant KvBeta, 4-cyanobenzaldehyde reduction, at 10 µM, stronger effect = higher value.
Experiment [5] has the same target. In words: enhancers of rat Kvbeta2 NADPH turnover – biochemical, NADPH fluorescence, primary screen (AID 623).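 Note: fluorescence intensity change per second fitted from 20 to 320 s.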 The following applies: Recombinant KvBeta, NADPH fluorescence decrease slope, 10 min; at 10 µM; stronger effect = lower value.
The target of experiment [6] is Muscarinic acetylcholine receptor M4 (Homo sapiens) (UniProt P08173). In words: M4-linked GIRK flux change, two-sided – cell-based, HEK293 M4/GIRK, thallium flux, BTC-AM, M4 allosteric agonist project, primary screen (AID 625;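 active = fluorescence slope after compound addition differing from the mean of all tested samples at 99.7% confidence, mostly higher but some lower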;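 note: thallium influx through GIRK channels coupled to M4 in HEK293 cells with BTC-AM dye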). The following applies: at 10 µM, actives lie on both sides. The method in brief:
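Material: HEK293 cells with M4 receptor and GIRK channels; Times: cells overnight at 37 °C, BTC-AM loading 1 h, reads 2 min total; Technique: kinetic BTC-AM fluorescence sampled at 1 Hz, 10 s pre-addition baseline; Read-out basis: slope over 15–24 s of trace normalized to starting intensity; Controls: carbachol positive, DMSO negative.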

A short description of experiment [7]: blockers of RIG-like receptor reporter activation – cell-based, Sendai virus stimulus, luciferase, 10K MLSCN set, TLR/RLR signaling modifier project, primary screen (AID 602276;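 active = inhibition at or above 50% at 10 µM; inactive = inhibition below 50%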;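 note: firefly luciferase from ISG56 promoter only with Renilla not read in this screen; 0% = Sendai virus plus DMSO and 100% = medium plus DMSO without virus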). The following applies: HEK293 RL24 IRF3 luciferase reporter, at 10 µM, stronger effect = higher value. On the technique in general: Reporter assays use an easily measured gene product as a stand-in for the process of interest.

A short description of experiment [8]: TLR3 IRF3 reporter activation blockers – cell-based, poly I:C stimulus, luciferase, 10K MLSCN set, primary screen (AID 602277;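 active = inhibition of the reporter signal at or above 50%; inactive = inhibition below 50%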). The conditions noted are these: HEK293-TLR3 RL24 IRF3 luciferase reporter, at 10 µM, stronger effect = higher value.

Muscarinic acetylcholine receptor M4 (Homo sapiens), sequence (P08173 whole entry, looked up): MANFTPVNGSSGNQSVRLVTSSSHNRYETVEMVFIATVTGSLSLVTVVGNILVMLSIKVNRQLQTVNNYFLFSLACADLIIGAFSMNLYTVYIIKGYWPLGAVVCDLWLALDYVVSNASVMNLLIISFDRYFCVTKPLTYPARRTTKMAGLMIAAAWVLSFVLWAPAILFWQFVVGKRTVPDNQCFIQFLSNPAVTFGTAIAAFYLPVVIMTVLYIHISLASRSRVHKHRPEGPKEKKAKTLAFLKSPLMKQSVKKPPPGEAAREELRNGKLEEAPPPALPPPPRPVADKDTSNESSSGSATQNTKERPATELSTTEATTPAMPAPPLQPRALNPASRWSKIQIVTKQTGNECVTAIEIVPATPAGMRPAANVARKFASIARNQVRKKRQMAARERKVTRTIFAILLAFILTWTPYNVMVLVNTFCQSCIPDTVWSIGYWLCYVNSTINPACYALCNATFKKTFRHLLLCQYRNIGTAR
Voltage-gated potassium channel subunit beta-2 (Rattus norvegicus), sequence (P62483 whole entry, looked up): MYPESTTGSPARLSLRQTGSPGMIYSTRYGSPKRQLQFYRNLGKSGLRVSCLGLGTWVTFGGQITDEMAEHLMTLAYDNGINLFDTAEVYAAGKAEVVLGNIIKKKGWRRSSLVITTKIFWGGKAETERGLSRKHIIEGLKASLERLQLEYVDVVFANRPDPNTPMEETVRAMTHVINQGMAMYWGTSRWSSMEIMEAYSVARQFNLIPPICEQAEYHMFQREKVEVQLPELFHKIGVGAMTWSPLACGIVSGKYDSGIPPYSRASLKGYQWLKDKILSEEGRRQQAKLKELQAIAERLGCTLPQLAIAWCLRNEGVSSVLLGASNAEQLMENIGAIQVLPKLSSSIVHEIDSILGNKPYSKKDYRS

On to `COC(=O)c1ccc(COc2ncnc3c(Cl)cc(Cl)cc23)o1`, for which, in experiment [1], the cell count is 406. The inhibition (commonly the drop in the measured response relative to a control, in per cent) in experiment [1] is -5% (inactive); in experiment [3], 59.9% (inactive); in experiment [7], 2.59% (inactive); in experiment [8], 1.58% (inactive). Besides, the inhibition of aggregation in experiment [2] was 25.5% (inactive). For the same molecule, the nuclei count in experiment [2] amounted to 74.4%; in experiment [3] it was 78.8%. For the same molecule, the fluorescence slope was -0.433 (inactive) in experiment [4] and 0.00494 (inactive) in experiment [6]. In experiment [5], the NADPH fluorescence slope is -0.000426 (inactive).

As for `CCCn1c2ccccc2c2nnc(SCC(=O)OCC)nc21`, in experiment [1], the cell count stood at 412. In addition, the inhibition was -1.5% (inactive) in experiment [1], 14.6% (inactive) in experiment [3], 17.9% (inactive) in experiment [7] and 25% (inactive) in experiment [8]. Besides, the inhibition of aggregation in experiment [2] is -3% (inactive). The figures for the nuclei count in experiment [2] and in experiment [3] were 124% and 104%, respectively. The figures for the fluorescence slope in experiment [4] and in experiment [6] were -0.536 (inactive) and 0.00386 (inactive), respectively. Besides, the NADPH fluorescence slope in experiment [5] was -7.3e-05 (inactive).

Turning to `CCOC(=O)C1=C(C)NC(SC(C)=O)=NC1c1ccc(OC(C)=O)c(OC)c1` (stereo not drawn), in experiment [1], the cell count stood at 550. In addition, the inhibition was 0% (inactive) in experiment [1], -10.1% (inactive) in experiment [3], 1.93% (inactive) in experiment [7] and 1.43% (inactive) in experiment [8]. Also, the inhibition of aggregation in experiment [2] is 50% (active). Besides, the values for the nuclei count in experiment [2] and in experiment [3] were 64.7% and 101%, respectively. The fluorescence slope in experiment [4] is -0.507 (inactive); in experiment [6], 0.0052 (inactive). The NADPH fluorescence slope in experiment [5] is -0.000113 (inactive).

Turning to `CCOC(=O)N1CCC(Nc2c(-c3ccc(C)cc3)c(=O)c2=O)CC1`, the cell count in experiment [1] amounted to 801. The inhibition in experiment [1] was -12.2% (inactive); in experiment [3] it was -33.6% (inactive); in experiment [7], 2.25% (inactive); in experiment [8], 16.5% (inactive). The inhibition of aggregation in experiment [2] is 26.1% (inactive). The nuclei count in experiment [2] turned out to be 89.2%; in experiment [3], 106%. Besides, the fluorescence slope in experiment [4] is -0.471 (inactive); in experiment [6] it was 0.007 (inactive). In experiment [5], the NADPH fluorescence slope is -3.2e-05 (inactive).

For the molecule `O=C(Cc1ccsc1-c1ccccc1)NO`, the cell count in experiment [1] was 483. Also, the inhibition is -1.2% (inactive) in experiment [1], 44.1% (inactive) in experiment [3], 17.8% (inactive) in experiment [7] and 11.3% (inactive) in experiment [8]. Also, in experiment [2], the inhibition of aggregation was 11.3% (inactive). The results for the nuclei count in experiment [2] and in experiment [3] were 76% and 57.7%, respectively. For the same molecule, the fluorescence slope was -0.46 (inactive) in experiment [4] and 0.00508 (inactive) in experiment [6]. Also, the NADPH fluorescence slope in experiment [5] was -3.2e-05 (inactive).

With `COc1ccc(-c2cc(C(F)(F)F)nc(SCCC(=O)N3CCOCC3)n2)cc1`, the cell count in experiment [1] came to 506. Also, the inhibition is -6.7% (inactive) in experiment [1], -59.7% (inactive) in experiment [3], 16.4% (inactive) in experiment [7] and -4.79% (inactive) in experiment [8]. Moreover, in experiment [2], the inhibition of aggregation was -23.3% (inactive). For the same molecule, the nuclei count in experiment [2] stood at 83.6%; in experiment [3], 133%. Also, the figures for the fluorescence slope in experiment [4] and in experiment [6] were -0.596 (inactive) and 0.00462 (inactive), respectively. Moreover, the NADPH fluorescence slope in experiment [5] was -1.1e-06 (inactive).

With `CCOC(=O)CSc1nc2ccccc2n2cnnc12`, in experiment [1], the cell count was determined as 315. The inhibition in experiment [1] is -1.4% (inactive); in experiment [3], -4% (inactive); in experiment [7], 2.3% (inactive); in experiment [8] it was 8.27% (inactive). For the same molecule, the inhibition of aggregation in experiment [2] is 13.5% (inactive). Besides, the nuclei count in experiment [2] worked out at 103%; in experiment [3], 113%. The fluorescence slope was -0.327 (inactive) in experiment [4] and 0.00582 (inactive) in experiment [6]. In addition, the NADPH fluorescence slope in experiment [5] is -5.9e-05 (inactive).

Turning to `CC(C)CC(NC(=O)OC(C)(C)C)C(=O)NC(C(=O)NC(C)C(N)=O)C(C)C` (stereo not drawn) (Boc-Leu-Val-Ala-NH2; configuration not given here), in experiment [1], the cell count turned out to be 342. The inhibition is 4.6% (inactive) in experiment [1], -20.6% (inactive) in experiment [3], -9.68% (inactive) in experiment [7] and 17.1% (inactive) in experiment [8]. In addition, the inhibition of aggregation in experiment [2] was 4.4% (inactive). For the same molecule, the nuclei count in experiment [2] amounted to 116%; in experiment [3], 117%. Also, the fluorescence slope is -0.573 (inactive) in experiment [4] and 0.00562 (inactive) in experiment [6]. In experiment [5], the NADPH fluorescence slope is -1.3e-05 (inactive).

As for `COc1cccc2c(=O)c3c(cnn3C)n(C)c12`, the cell count in experiment [1] is 279. Also, the inhibition is 16.3% (inactive) in experiment [1], -37.2% (inactive) in experiment [3], -10.8% (inactive) in experiment [7] and -29.4% (inactive) in experiment [8]. Besides, the inhibition of aggregation in experiment [2] is -31.5% (inactive). The nuclei count in experiment [2] came to 52.8%; in experiment [3], 111%. Further, the fluorescence slope in experiment [4] was -0.412 (inactive); in experiment [6], 0.00385 (inactive). For the same molecule, the NADPH fluorescence slope in experiment [5] was 3.1e-05 (inactive).

As for `COc1cc(OC)c(C(=O)Nc2ccc(N(C)C)cc2)cc1OC`, the cell count in experiment [1] is 369. For the same molecule, the inhibition in experiment [1] is 5.2% (inactive); in experiment [3], -85.5% (inactive); in experiment [7], -79.1% (inactive); in experiment [8] it was 99.1% (active). The inhibition of aggregation in experiment [2] was 7.1% (inactive). Also, the values for the nuclei count in experiment [2] and in experiment [3] were 94% and 116%, respectively. For the same molecule, the fluorescence slope in experiment [4] was -0.448 (inactive); in experiment [6] it was 0.00454 (inactive). Further, in experiment [5], the NADPH fluorescence slope is -4.1e-05 (inactive).

Consider `Cn1c(=O)c2c(nc(SCC(=O)O)n2Cc2cccc(C(F)(F)F)c2)n(C)c1=O`, for which the cell count in experiment [1] was found to be 204. Also, the inhibition in experiment [1] is -0.8% (inactive); in experiment [3] it was 9.2% (inactive); in experiment [7] it was 15.4% (inactive); in experiment [8] it was 13.8% (inactive). In addition, the inhibition of aggregation in experiment [2] was -19.7% (inactive). In addition, the nuclei count was found to be 77.2% in experiment [2] and 74.6% in experiment [3]. The fluorescence slope was -0.531 (inactive) in experiment [4] and 0.0052 (inactive) in experiment [6]. The NADPH fluorescence slope in experiment [5] was 6.2e-06 (inactive).

Regarding `O=C(CSc1nnc(Cn2nnc(-c3ccccc3)n2)n1-c1ccccc1)Nc1ccc(F)cc1`, the cell count in experiment [1] is 626. Also, the inhibition in experiment [1] was -9.3% (inactive); in experiment [3] it was -114% (inactive); in experiment [7], 10.9% (inactive); in experiment [8], 14.9% (inactive). Also, the inhibition of aggregation in experiment [2] was -10.3% (inactive). The nuclei count stood at 101% in experiment [2] and 111% in experiment [3]. Moreover, the fluorescence slope in experiment [4] was -0.573 (inactive); in experiment [6], 0.00351 (inactive). For the same molecule, the NADPH fluorescence slope in experiment [5] was -6e-05 (inactive).

`CCOC(=O)c1sc(C)c2c(=O)n(CC)nnc12`: in experiment [1], the cell count was determined as 304. For the same molecule, the inhibition was 0.8% (inactive) in experiment [1], -56% (inactive) in experiment [3], 6.72% (inactive) in experiment [7] and 4.72% (inactive) in experiment [8]. For the same molecule, the inhibition of aggregation in experiment [2] was -14.4% (inactive). In addition, the nuclei count in experiment [2] turned out to be 102%; in experiment [3], 109%. Further, the fluorescence slope in experiment [4] is -0.523 (inactive); in experiment [6], 0.00361 (inactive). For the same molecule, in experiment [5], the NADPH fluorescence slope was -2.3e-06 (inactive).

(Values after PubChem BioAssay.)
